Measurements taken from ChEMBL document CHEMBL4513216, “Probing the Open Global Health Chemical Diversity Library for Multistage-Active Starting Points for Next-Generation Antimalarials” (ACS Infect Dis, 2020).

Assay: Toxicity liver stage against HepG2, at 10uM
Format: cell-based
Parameters: test concentration 10 uM, cell line HepG2-A16-CD81EGFP
Conditions: human, HepG2-A16-CD81EGFP cells; read-out: INHIBITION
Procedure, shortened: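 Uninfected HepG2-A16-CD81EGFP cells, 3 × 10^3 per well, 1536-well, plated on prespotted compound at 10 μM final, parasite-free screening media added to match infected plates; puromycin 10 μM positive, DMSO 0.5% negative; run in parallel with 48 h PbLuc assay at 37 °C, 5% CO2; viability by CellTiter-Glo luminescence, normalized to controls.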

| SMILES | cytotoxicity at 10 µM |
| --- | --- |
| CN1CCN(Cc2ccccc2Oc2cncc(C(N)=O)n2)CC1 | -4.89% |
| CSc1ccccc1CN1CCn2nc(CNC(=O)N(C)C)cc2C1 | 19.5% |
| CNC(=O)C1CCCN(c2nc(-c3ccco3)nc3c2CCNCC3)C1 (stereo not given) | -7.74% |
| CCCc1cnc(C)nc1NC(C)Cc1cnccn1 (stereo not given) | -7.96% |
| CCC(C(=O)N1CCS(=O)(=O)CC1)n1cccn1 (stereo not given) | 1.28% |
| Cc1ccccc1-n1cc(CNC(=O)CC2C(=O)NCCN2C)cn1 (stereo not given) | 2.4% |
| COc1ccc(C(=O)N2CC[C@@H](N3CCC(O)CC3)[C@H](O)C2)cc1C | -8.1% |
| N[C@@H]1c2ccccc2C2(CCN(C(=O)c3ccc(=O)[nH]c3)CC2)[C@H]1O | 3.27% |
| CN(CC1CCCCO1)c1ncnc2cc(F)ccc12 (stereo not given) | -2.15% |
| O=C(CCN1CCCC(CO)(CC2CC2)C1)NCc1cccc(Cl)c1 (stereo not given) | -1.07% |
| O=C(Cc1ccc(F)cc1Cl)N[C@@H]1CCNC[C@H]1O | -0.918% |
| COC(=O)c1ccc(NC(=O)CNCc2ccco2)cc1 | -12% |
| COc1cccn(Cc2nnc(-c3cccc(F)c3)o2)c1=O | 2% |
| COCCC(=O)N1CCCC(CCc2ccc(F)c(F)c2)C1 (stereo not given) | -2.59% |
| FC(F)(F)C1CN(Cc2cccc(-c3ccccn3)c2)CCO1 (stereo not given) | -7.73% |
| C=C(C)COc1ccccc1C(=O)N(C)C(C)c1c(C)n[nH]c1C (stereo not given) | 3.23% |
| Fc1ccc(C(CNc2ccncn2)N2CCCCC2)cc1 (stereo not given) | -1.88% |
| CSCc1nc(CNC(=O)C2CCCN(CC(N)=O)C2)cs1 (stereo not given) | -7.82% |
| COC(=O)c1ccc2ccn(CC3CCNC3)c(=O)c2c1 (stereo not given) | -28% |
| CC(C)C(C(=O)N1CCN(c2nccs2)CC1)n1cncn1 (stereo not given) | -4.35% |
| COc1ccccc1CC(=O)N1CCCC(CNS(C)(=O)=O)C1 (stereo not given) | 0.691% |
| Cc1cc(C(=O)NCc2ccnc(N3CCOCC3)c2)c(C)s1 | -0.426% |
| Cc1nc(CN2CCN(C(C)c3nc(C4CC4)no3)CC2)oc1C (stereo not given) | -5.95% |
| Cc1nc(C2CCCN2CCC(=O)N2CCc3ccccc32)no1 (stereo not given) | -1.07% |
| Cn1cc(C2CCCN2C(=O)CCc2cnn(-c3ccccc3)c2)cn1 (stereo not given) | -6.88% |
| CN(C)c1cc2c(nn1)CCN(C(=O)C1CCCc3ccccc31)C2 (stereo not given) | -8.57% |
| Fc1ccc(-c2nc(CN3CCCC3Cn3cncn3)co2)cc1 (stereo not given) | -8.28% |
| CCOCC(O)CN1CCN(C(=O)c2ccc(N(C)C)nn2)CC1 (stereo not given) | -13.1% |

| SMILES | cytotoxicity at 10 µM |
| --- | --- |
| O=C(NCCN1CCCCCC1)c1n[nH]c(=O)c2ccccc12 | -9.86% |
| CCc1nc(CN(C)C2CCN(CC(F)(F)F)C2)no1 (stereo not given) | -16.8% |
| Cc1ccc(CNC(=O)CN2CCOC(Cn3cncn3)C2)s1 (stereo not given) | -8.45% |
| Cc1nc(C)n(CC2CCCN(CCOc3ccccc3F)C2)n1 (stereo not given) | -18.5% |
| CCn1ncc2c1CCCC2NCc1ccc2c(c1)CCO2 (stereo not given) | -4.47% |
| Cc1cccc(C2(C(=O)NCC3CCN(CC(F)(F)F)C3)CCC2)c1 (stereo not given) | -11.5% |
| CCc1cccc(N2CCC(NC(=O)CCNC(N)=O)CC2)c1 | -12.5% |
| COc1cccc(CCC(=O)N2CCCC(c3nncn3C)C2)c1 (stereo not given) | -20.1% |
| CC(Cn1cccn1)NC(=O)N1CCN(Cc2ccsc2)CC1 (stereo not given) | -11.6% |
| CCc1nc(C)c(C(=O)NCCNc2cnccn2)s1 | -4.64% |
| Cn1cc(CN2CCCN(C(=O)c3ccc4c(c3)COC4)CC2)cn1 | -4.27% |
| O=C(CCc1ccc(Cl)s1)N1CCCC(n2cncn2)C1 (stereo not given) | -7.7% |
| O=C(Cc1ccc(F)cc1)N1CCN(CC(O)C2CC2)CC1 (stereo not given) | -15.2% |
| Cn1cncc1CN1CCC2(CC1)COCCN(S(C)(=O)=O)C2 | 4.73% |
| Cc1ccc(C(=O)N2CC3(CCNCC3)c3cc(Cl)ccc32)cn1 | 1.61% |
| O=C(c1ccncc1)N1CC2(CCNCC2)c2cc(Cl)ccc21 | -3.22% |
| Cc1cc2c(=O)n3c(nc2s1)CCN(Cc1cncn1C)CC3 | -14.2% |
| COCCNC(=O)[C@@H]1C[C@@H]2CCN(c3ncccn3)C[C@H]2O1 | -2.48% |
| Cn1ncc2c1CCCC2NCc1cccc(F)c1 (stereo not given) | -15.6% |
| O=C(c1ccsc1)N1C[C@H]2CN(Cc3cccnc3)C(=O)[C@H]2C1 | -5.15% |
| Fc1cnc(N2CCCn3cnc(COc4cccnc4)c3C2)nc1 | 1.42% |
| COc1ccc(CN2CC[C@H]3[C@H](CO[C@H]3CNC(=O)N(C)C)C2)cc1 | 6.96% |
| CN(C)C(=O)COCc1cncc2c1CCN(C1CCOCC1)C2 | 9.66% |
| CC(C)n1cnc2c1C(C(=O)N(C)C)N(Cc1ccccc1)CC2 (stereo not given) | -2.56% |
| CN(Cc1cccnc1)[C@@H]1CN(CC2CC2)[C@@H]2CCCO[C@H]12 | -1.48% |
| CC(=O)N1C[C@H]2CC[C@@H](C1)N(Cc1ccc(Cn3cccn3)cc1)C2 | 0.0531% |
| Nc1cc(C(=O)N2C[C@@H]3CC[C@H]2CN(Cc2cccnc2)C3)ccn1 | 0.624% |
